Data published in ChEMBL document CHEMBL2040723, “1,4-dioxane, a suitable scaffold for the development of novel M₃ muscarinic receptor antagonists” (J Med Chem, 2012).
Activity calls are given as the source filed them. The calls are words filed in the database; no cut-off is given here.

Experiments:
[1] = biological target: T1, Muscarinic acetylcholine receptor M2 (Homo sapiens, UniProt P08172); assay: Displacement of [3H]N-methylscopolamine from human muscarinic M2 receptor expressed in CHO cells after 120 mins by scintillation counting; assay type: cell-based
T1 sequence (P08172 whole entry): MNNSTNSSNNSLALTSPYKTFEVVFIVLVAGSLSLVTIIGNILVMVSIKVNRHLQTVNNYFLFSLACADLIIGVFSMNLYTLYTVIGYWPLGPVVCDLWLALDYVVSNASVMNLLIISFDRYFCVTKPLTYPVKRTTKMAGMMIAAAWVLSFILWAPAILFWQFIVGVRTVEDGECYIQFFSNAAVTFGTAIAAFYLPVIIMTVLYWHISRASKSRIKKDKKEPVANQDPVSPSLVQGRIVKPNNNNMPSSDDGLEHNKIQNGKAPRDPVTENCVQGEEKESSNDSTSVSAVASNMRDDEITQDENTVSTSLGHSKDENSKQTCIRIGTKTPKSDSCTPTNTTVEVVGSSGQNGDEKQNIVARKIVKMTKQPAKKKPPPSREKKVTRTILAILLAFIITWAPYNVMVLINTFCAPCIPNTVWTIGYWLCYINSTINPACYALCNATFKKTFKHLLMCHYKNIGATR

[2] = biological target: T2, Muscarinic acetylcholine receptor M5 (Homo sapiens, UniProt P08912); assay: Displacement of [3H]N-methylscopolamine from human muscarinic M5 receptor expressed in CHO cells after 120 mins by scintillation counting; assay type: cell-based
T2 sequence (P08912 whole entry): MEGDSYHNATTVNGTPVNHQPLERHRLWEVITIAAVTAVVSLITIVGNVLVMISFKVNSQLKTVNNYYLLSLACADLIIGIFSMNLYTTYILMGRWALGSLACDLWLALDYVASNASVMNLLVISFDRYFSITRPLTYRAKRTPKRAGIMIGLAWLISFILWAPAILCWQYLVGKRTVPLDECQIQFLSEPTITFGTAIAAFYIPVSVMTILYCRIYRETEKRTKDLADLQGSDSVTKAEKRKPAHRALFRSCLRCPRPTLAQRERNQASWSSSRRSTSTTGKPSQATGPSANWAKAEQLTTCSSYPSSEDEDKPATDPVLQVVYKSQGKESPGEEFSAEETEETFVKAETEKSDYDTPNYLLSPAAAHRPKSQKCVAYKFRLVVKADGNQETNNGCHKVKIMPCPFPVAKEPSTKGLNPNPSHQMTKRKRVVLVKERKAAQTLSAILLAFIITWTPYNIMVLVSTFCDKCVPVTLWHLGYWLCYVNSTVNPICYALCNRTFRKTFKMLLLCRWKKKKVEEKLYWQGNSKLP

[3] = Antagonist activity at muscarinic M2 receptor in guinea pig left atrium assessed as dissociation constant after 45 mins; assay type: functional, Cavia porcellus, Cardiac atrium
How it was run: (§1)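 Isolated guinea pig tissues: left atrium (M2), ileum (M3) and lung strips (putative M4). Antagonist dissociation constants were calculated by the Furchgott method and reported as pKB, as mean ± SEM of four to six independent experiments. Agonist reference for the tissue responses was bethanechol.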

[4] = species on record: Cavia porcellus; assay: Intrinsic activity at muscarinic M2 receptor in guinea pig left atrium after 45 mins relative to bethanechol; assay type: tissue-based; conditions: Cardiac atrium
How it was run: (§2)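 Guinea pig left atrium (M2) and ileum (M3) preparations. Intrinsic activity is the ratio of the compound's maximum response to the maximum response of bethanechol in that tissue. The pD2 is the −log of the agonist concentration giving 50% of the maximum response attainable in the tissue.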

[5] = species on record: Cavia porcellus; assay: Intrinsic activity at muscarinic M3 receptor in guinea pig ileum after 45 mins relative to bethanechol; assay type: tissue-based; how it was run: as §2
[6] = Antagonist activity at muscarinic M4 receptor in guinea pig lung strips assessed as dissociation constant after 45 mins; assay type: functional, Cavia porcellus; how it was run: as §1
[7] = Antagonist activity at muscarinic M3 receptor in guinea pig ileum assessed as dissociation constant after 45 mins; assay type: functional, Cavia porcellus; how it was run: as §1
[8] = Antagonist activity at muscarinic M1 receptor in rabbit vas deferens assessed as dissociation constant after 45 mins; assay type: functional, Oryctolagus cuniculus
[9] = test system: Rattus norvegicus; assay: Cardiovascular toxicity in anaesthetized Wistar rat assessed as changes in mean arterial pressure at 1 ug/kg, iv; assay type: organism-based, Artery; conditions: in vivo, 0.001 mg/kg
[10] = test system: Rattus norvegicus; assay: Cardiovascular toxicity in anaesthetized Wistar rat assessed as changes in heart rate at 1 ug/kg, iv; assay type: organism-based; conditions: in vivo, 0.001 mg/kg
[11] = test system: Rattus norvegicus; assay: Reduction in volume induced contraction of iv dosed anaesthetized Wistar rat urinary bladder assessed as inhibition of AUC peaks from saline baseline; assay type: functional; conditions: read-out: ID50 (the source's name)
[12] = test system: Rattus norvegicus; assay: Reduction in volume induced contraction of iv dosed anaesthetized Wistar rat urinary bladder assessed as inhibition of VIBC amplitudes relative to untreated control; assay type: functional
[13] = biological target: T3, Muscarinic acetylcholine receptor M4 (Homo sapiens, UniProt P08173); assay: Displacement of [3H]N-methylscopolamine from human muscarinic M4 receptor expressed in CHO cells after 120 mins by scintillation counting; assay type: cell-based
T3 sequence (P08173 whole entry): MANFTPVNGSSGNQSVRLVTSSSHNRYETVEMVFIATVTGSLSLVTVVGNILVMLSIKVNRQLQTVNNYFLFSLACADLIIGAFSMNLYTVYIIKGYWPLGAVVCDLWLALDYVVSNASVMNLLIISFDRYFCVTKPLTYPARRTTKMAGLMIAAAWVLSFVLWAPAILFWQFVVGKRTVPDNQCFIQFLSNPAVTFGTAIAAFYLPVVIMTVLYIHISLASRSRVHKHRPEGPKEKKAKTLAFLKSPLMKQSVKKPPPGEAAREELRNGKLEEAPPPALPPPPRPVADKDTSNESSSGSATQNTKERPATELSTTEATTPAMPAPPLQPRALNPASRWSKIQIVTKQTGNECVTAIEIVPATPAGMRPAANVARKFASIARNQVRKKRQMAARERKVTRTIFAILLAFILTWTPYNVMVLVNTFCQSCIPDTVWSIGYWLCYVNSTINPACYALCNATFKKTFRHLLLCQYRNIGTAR

[14] = Agonist potency at muscarinic M2 receptor in guinea pig left atrium after 45 mins; assay type: functional, Cavia porcellus, Cardiac atrium
[15] = Agonist potency at muscarinic M3 receptor in guinea pig ileum after 45 mins; assay type: functional, Cavia porcellus
How it was run: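 Isolated guinea pig ileum (M3) functional assay. pD2 is the −log of the agonist concentration giving 50% of the maximum response attainable in that tissue. Intrinsic activity is the ratio of the agonist's maximum response to that of bethanechol. Results are mean ± SEM of four to six independent experiments.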

[16] = species on record: Cavia porcellus; assay: Antagonist activity at muscarinic M4 receptor in guinea pig lung strips up to 10 uM after 45 mins; assay type: functional
How it was run: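 Guinea pig lung strips (putative M4) were tested for agonist activity and then for antagonism at concentrations up to 10 μM. Dissociation constants (pKB) were calculated by the Furchgott method from four to six independent experiments.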

[17] = species on record: Cavia porcellus

SMILES	Ki [1]	Ki [2]	pKb [3]	Intrinsic activity [4]	Intrinsic activity [5]	pKb [6]	pKb [7]	Ki [13]	further results
C[N+](C)(C)C[C@@H]1COCC(c2ccccc2)(c2ccccc2)O1.[I-]	0.0331 µM	0.107 µM	6.67	0	0	6.62			
C[N+](C)(C)C[C@H]1COCC(c2ccccc2)(c2ccccc2)O1.[I-]	0.00282 µM	0.0017 µM	7.31	0	0	6.7	8.52		pKb [8]: 8.86; Activity [9]: -12%; Activity [10]: 5%; ED50 [11]: 0.201 mg/kg; Imax [12]: 96%
C[N+](C)(C)CC1COCC(c2ccccc2)(c2ccccc2)O1.[I-] (racemic)	0.00575 µM	0.00437 µM	8.21	0	0	7.77	8.34		
C[N+](C)(C)C[C@@H]1COC[C@H](c2ccccc2)O1.[I-] (relative stereo)			5.56	0	0	5.24		12.3 µM	
CC[C@@H]1COC[C@@H](C[N+](C)(C)C)O1.[I-] (relative stereo)	18.2 µM	> 100 µM		0.7	1			> 100 µM	pD2 [14]: 5.45; pD2 [15]: 5.19; Activity [16]: inactive; pD2 [17]: inactive
C[N+]1(C)CCC(OC(=O)C(c2ccccc2)c2ccccc2)CC1.[I-] [4-DAMP]			8			9.4	9.02		
CN(C)C[C@@H]1COCC(c2ccccc2)(c2ccccc2)O1.O=C(O)C(=O)O	0.0955 µM	0.0813 µM	7	0	0				
CN(C)C[C@@H]1COC(c2ccccc2)(c2ccccc2)O1.O=C(O)C(=O)O			7.11				6.38		
CN(C)CC1COCC(c2ccccc2)(c2ccccc2)O1.O=C(O)C(=O)O (racemic)	0.0166 µM	0.00537 µM	6.95	0	0	7.02	8.24		pKb [8]: 7.86; Activity [9]: -18%; Activity [10]: 4%; ED50 [11]: 0.134 mg/kg; Imax [12]: 72%
C[N+](C)(C)C[C@@H]1COC[C@@H](c2ccccc2)O1.[I-] (relative stereo)			5.14	0	0	<5	<5	29.5 µM	
CN(C)C[C@H]1COCC(c2ccccc2)(c2ccccc2)O1.O=C(O)C(=O)O	0.00977 µM	0.00182 µM	7.63	0	0	6.94			
C[C@H]1COC[C@@H](C[N+](C)(C)C)O1.[I-]				1	1				pD2 [15]: 7.34
COc1ccccc1CNCCCCCCNCCCCCCCCNCCCCCCNCc1ccccc1OC [METHOCTRAMINE]			7.8			7.6	6.3		
CCN(CC)CC#CCOC(=O)C(O)(c1ccccc1)C1CCCCC1 (stereo not given) [OXYBUTYNIN]				0	0				Activity [9]: 20%; Activity [10]: 7%; ED50 [11]: 0.347 mg/kg; Imax [12]: 75%
CC[C@H]1COC[C@@H](C[N+](C)(C)C)O1.[I-] (relative stereo)	6.31 µM	26.3 µM		1	1			25.1 µM	pD2 [14]: 5.62; pD2 [15]: 4.82; Activity [16]: inactive; pD2 [17]: inactive
C[N+](C)(C)C[C@@H]1COC[C@H](C(c2ccccc2)c2ccccc2)O1 (relative stereo)	28.2 µM	7.59 µM						11.2 µM	
C[N+](C)(C)C[C@@H]1COC[C@@H](C(c2ccccc2)c2ccccc2)O1 (relative stereo)	79.4 µM	31.6 µM						17 µM	
